Data: paper PMC10975593 (ACS Omega, 2024)
Where two headings read alike, the source gives them in different places.

Legend:
NCI-H522 = experiment: NCI 60-cell line screen; type: cell-based, human; details: for GI50 / IC50 / CC50: Homo sapiens; for GI50 / IC50: NCI-H522; for CC50: NCI-H522, read-out: LC50; for TGI: NCI-H522, non-small cell lung cancer
LOX IMVI = experiment: NCI 60-cell line screen; type: cell-based, human; details: for GI50 / IC50 / CC50: Homo sapiens; for CC50: read-out: LC50; for TGI: melanoma
NCI-H322M = experiment: NCI 60-cell line screen; type: cell-based, human; details: for GI50 / IC50 / CC50: Homo sapiens; for CC50: read-out: LC50; for TGI: non-small cell lung cancer
HT29 = experiment: NCI 60-cell line screen; type: cell-based, human; details: for TGI: HT29, colon cancer; for GI50 / IC50 / CC50: Homo sapiens; for GI50 / IC50: HT-29; for CC50: HT-29, read-out: LC50
NCI/ADR-RES = experiment: NCI 60-cell line screen; type: cell-based, human; details: for GI50 / IC50 / CC50: Homo sapiens; for CC50: read-out: LC50; for TGI: ovarian cancer
SK-MEL-5 = experiment: NCI 60-cell line screen; type: cell-based, human; details: for GI50 / IC50 / CC50: Homo sapiens; for GI50 / IC50: SK-MEL-5; for CC50: SK-MEL-5, read-out: LC50; for TGI: SK-MEL-5, melanoma
How it was run: (§1)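 Test compounds were submitted to the National Cancer Institute and run under NCI's standard 60-cell-line protocols. Read-outs were taken from percent-growth versus log-concentration curves.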

UACC-62 = experiment: NCI 60-cell line screen; type: cell-based, human; details: for GI50 / IC50 / CC50: Homo sapiens; for GI50 / IC50: UACC-62; for CC50: UACC-62, read-out: LC50; for TGI: UACC-62, melanoma
How it was run: as §1

SN12C = experiment: NCI 60-cell line screen; type: cell-based, human; details: for GI50 / IC50 / CC50: Homo sapiens; for CC50: read-out: LC50; for TGI: renal cancer
How it was run: as §1

A549 cancer cell line = experiment: MTT assay; type: cell-based; details: Homo sapiens, A549, 72 h; for inhibition at 100 µM: read-out: experimental % of inhibition on A549 cancer cell line
How it was run: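 A549 in DMEM and MCF-7 in RPMI, each with 10% heat-inactivated FBS, 1% penicillin/streptomycin and 2 mmol/L glutamine at 37 °C, 5% CO2. Seeded at 2000 (A549) or 10,000 (MCF-7) cells/well and attached 24 h. Then 72 h with test compound at varying concentrations. MTT (5 mg/mL stock) added for 4 h at 37 °C, formazan dissolved in DMSO, absorbance read at 450/540 nm. Triplicates in three separate experiments.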

SF-295 = experiment: NCI 60-cell line screen; type: cell-based, human; details: for GI50 / IC50 / CC50: Homo sapiens; for GI50 / IC50: SF-295; for CC50: SF-295, read-out: LC50; for TGI: SF-295, CNS cancer
How it was run: as §1

SNB-19 = experiment: NCI 60-cell line screen; type: cell-based, human; details: for GI50 / IC50 / CC50: Homo sapiens; for GI50 / IC50: SNB-19; for CC50: SNB-19, read-out: LC50; for TGI: SNB-19, CNS cancer
How it was run: as §1

PI3Kγ enzyme = PI3Kγ enzyme (Homo sapiens, UniProt P48736); experiment: Adapta universal kinase assay, anti-PI3Kγ activity; type: biochemical
Sequence of PI3Kγ enzyme (P48736 whole entry): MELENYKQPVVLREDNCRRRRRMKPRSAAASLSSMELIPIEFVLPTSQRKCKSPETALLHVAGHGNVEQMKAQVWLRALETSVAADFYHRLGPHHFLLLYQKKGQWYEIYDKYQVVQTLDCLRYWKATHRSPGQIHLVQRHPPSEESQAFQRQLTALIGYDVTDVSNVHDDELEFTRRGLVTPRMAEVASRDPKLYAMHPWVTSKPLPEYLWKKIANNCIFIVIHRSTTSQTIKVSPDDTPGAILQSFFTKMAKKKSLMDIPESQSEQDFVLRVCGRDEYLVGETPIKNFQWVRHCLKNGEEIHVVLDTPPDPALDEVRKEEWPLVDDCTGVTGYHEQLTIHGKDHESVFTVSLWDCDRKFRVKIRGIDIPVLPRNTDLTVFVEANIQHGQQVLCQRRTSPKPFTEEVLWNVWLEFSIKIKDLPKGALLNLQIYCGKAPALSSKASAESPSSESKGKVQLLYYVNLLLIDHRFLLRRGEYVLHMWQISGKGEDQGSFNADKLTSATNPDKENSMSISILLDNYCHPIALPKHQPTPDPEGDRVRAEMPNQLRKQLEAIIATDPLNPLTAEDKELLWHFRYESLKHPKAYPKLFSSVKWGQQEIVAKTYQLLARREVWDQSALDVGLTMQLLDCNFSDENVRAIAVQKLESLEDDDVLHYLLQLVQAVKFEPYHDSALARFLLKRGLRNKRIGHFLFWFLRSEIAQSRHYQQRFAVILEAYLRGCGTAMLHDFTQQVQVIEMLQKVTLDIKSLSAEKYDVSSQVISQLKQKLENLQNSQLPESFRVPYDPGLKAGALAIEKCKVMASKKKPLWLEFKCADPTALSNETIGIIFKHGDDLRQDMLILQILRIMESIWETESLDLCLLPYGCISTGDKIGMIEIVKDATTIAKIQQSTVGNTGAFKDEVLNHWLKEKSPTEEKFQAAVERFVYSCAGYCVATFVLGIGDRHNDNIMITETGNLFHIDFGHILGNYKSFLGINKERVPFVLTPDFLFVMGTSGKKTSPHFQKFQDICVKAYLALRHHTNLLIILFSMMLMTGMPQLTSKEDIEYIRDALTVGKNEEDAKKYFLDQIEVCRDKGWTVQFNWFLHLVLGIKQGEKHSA
How it was run: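 Adapta ADP-detection TR-FRET immunoassay with test compound at 100 μM. The kinase reaction runs 60 min. It is then stopped by a detection solution of EDTA, europium-labelled anti-ADP antibody and Alexa Fluor 647-labelled ADP tracer. ADP formed displaces the tracer and lowers the TR-FRET signal. ADP formation is calculated from the emission ratio.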

EKVX = experiment: NCI 60-cell line screen; type: cell-based, human; details: for GI50 / IC50 / CC50: Homo sapiens; for CC50: read-out: LC50; for TGI: non-small cell lung cancer
MDA-MB-435 = experiment: NCI 60-cell line screen; type: cell-based, human; details: for GI50 / IC50 / CC50: Homo sapiens; for GI50 / IC50: MDA-MB-435; for CC50: MDA-MB-435, read-out: LC50; for TGI: MDA-MB-435, melanoma
SF-268 = experiment: NCI 60-cell line screen; type: cell-based, human; details: for GI50 / IC50 / CC50: Homo sapiens; for GI50 / IC50: SF-268; for CC50: SF-268, read-out: LC50; for TGI: SF-268, CNS cancer
How it was run: as §1

Escherichia coli = experiment: Disc diffusion antimicrobial test; type: cell-based; details: Escherichia coli, 24 h, read-out: zone of inhibition (diameter of inhibition)
How it was run: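 Disc diffusion on nutrient agar, test compound at 100 μg/mL with DMSO as solvent. Plates incubated at 37 °C for 24 h after inoculation, then zone of inhibition measured and compared with standards. Controls were DMSO, amoxicillin, ciprofloxacin and tetracycline.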

HOP-62 = experiment: NCI 60-cell line screen; type: cell-based, human; details: for TGI: HOP-62, non-small cell lung cancer; for GI50 / IC50 / CC50: Homo sapiens; for GI50 / IC50: HOP-62; for CC50: HOP-62, read-out: LC50
ACHN = experiment: NCI 60-cell line screen; type: cell-based, human; details: for GI50 / IC50 / CC50: Homo sapiens; for CC50: read-out: LC50; for TGI: renal cancer
COLO 205 = experiment: NCI 60-cell line screen; type: cell-based, human; details: for TGI: COLO 205, colon cancer; for GI50 / IC50 / CC50: Homo sapiens; for GI50 / IC50: COLO 205; for CC50: COLO 205, read-out: LC50
HCT-116 = experiment: NCI 60-cell line screen; type: cell-based, human; details: for TGI: HCT-116, colon cancer; for GI50 / IC50 / CC50: Homo sapiens; for GI50 / IC50: HCT-116; for CC50: HCT-116, read-out: LC50
CAKI-1 = experiment: NCI 60-cell line screen; type: cell-based, human; details: for TGI: CAKI-1, renal cancer; for GI50 / IC50 / CC50: Homo sapiens; for GI50 / IC50: CAKI-1; for CC50: CAKI-1, read-out: LC50
DU-145 = experiment: NCI 60-cell line screen; type: cell-based, human; details: for TGI: DU-145, prostate cancer; for GI50 / IC50 / CC50: Homo sapiens; for GI50 / IC50: DU-145; for CC50: DU-145, read-out: LC50
MDA-MB-231/ATCC = experiment: NCI 60-cell line screen; type: cell-based, human; details: for GI50 / IC50 / CC50: Homo sapiens; for GI50 / IC50: MDA-MB-231; for CC50: MDA-MB-231, read-out: LC50; for TGI: MDA-MB-231/ATCC, breast cancer
[1] = read-out: % of inhibition (mean) against PI3Kγ enzyme
[2] = read-out: % of inhibition against PI3Kγ enzyme, point 1
[3] = read-out: % of inhibition against PI3Kγ enzyme, point 2

## O=C(CNc1ccc([N+](=O)[O-])cc1)Nc1nc2ccccc2s1 [OMS5, N-(1,3-benzothiazol-2-yl)-2-(4-nitroanilino)acetamide]
NCI-H522
  GI50: 0.7 µM
  IC50: 2.1 µM
  CC50: 6.3 µM
  TGI: 2.3 µM
LOX IMVI
  GI50: 0.6 µM
  IC50: 1 µM
  CC50: 8.7 µM
  TGI: 2.6 µM
NCI-H322M
  GI50: 1.1 µM
  IC50: 2.5 µM
  CC50: 28.8 µM
  TGI: 4.1 µM
HT29
  TGI: 2.1 µM
  GI50: 0.5 µM
  IC50: 0.7 µM
  CC50: 8.1 µM
NCI/ADR-RES
  GI50: 0.6 µM
  IC50: 1.3 µM
  CC50: 53.7 µM
  TGI: 4.6 µM
SK-MEL-5
  GI50: 1.6 µM
  IC50: 2.9 µM
  CC50: 5.5 µM
  TGI: 3 µM
UACC-62
  GI50: 1.1 µM
  IC50: 2 µM
  CC50: 5.5 µM
  TGI: 2.5 µM
SN12C
  GI50: 0.6 µM
  IC50: 1.5 µM
  CC50: 57.5 µM
  TGI: 4.9 µM
A549 cancer cell line
  IC50: 61 µM
  inhibition at 100 µM: 64.2%
SF-295
  GI50: 0.7 µM
  IC50: 1.4 µM
  CC50: 24 µM
  TGI: 4.4 µM
SNB-19
  GI50: 1 µM
  IC50: 2.6 µM
  CC50: 95.5 µM
  TGI: 10 µM
PI3Kγ enzyme; [1]
  inhibition at 100 µM: 0%
PI3Kγ enzyme; [2]
  inhibition at 100 µM: 0%
PI3Kγ enzyme; [3]
  inhibition at 100 µM: 0%
EKVX
  GI50: 1.1 µM
  IC50: 2.5 µM
  CC50: 26.9 µM
  TGI: 4.2 µM
MDA-MB-435
  GI50: 0.7 µM
  IC50: 1.3 µM
  CC50: 4.8 µM
  TGI: 2 µM
SF-268
  GI50: 1.3 µM
  IC50: 3.5 µM
  CC50: 51.3 µM
  TGI: 6.6 µM
Escherichia coli
  zone of inhibition at 100 µg/mL: 0 mm
HOP-62
  TGI: 4.9 µM
  GI50: 1.2 µM
  IC50: 3 µM
  CC50: 25.1 µM
ACHN
  GI50: 0.4 µM
  IC50: 0.8 µM
  CC50: 33.1 µM
  TGI: 8.5 µM
COLO 205
  TGI: 1.5 µM
  GI50: 0.4 µM
  IC50: 0.7 µM
  CC50: 4.7 µM
HCT-116
  TGI: 11 µM
  GI50: 0.4 µM
  IC50: 0.4 µM
  CC50: 45.7 µM
CAKI-1
  TGI: 9.5 µM
  GI50: 0.4 µM
  IC50: 0.9 µM
  CC50: 32.4 µM
DU-145
  TGI: 12 µM
  GI50: 0.8 µM
  IC50: 1.8 µM
  CC50: 52.5 µM
MDA-MB-231/ATCC
  GI50: 1 µM
  IC50: 2.3 µM
  CC50: 8.3 µM
  TGI: 2.9 µM

## O=C(CN1CCN(CC(=O)Nc2nc3ccccc3s2)CC1)Nc1ccc([N+](=O)[O-])cc1 [OMS14, N-(benzo[d]thiazol-2-yl)-2-(4-(2-((4-nitrophenyl)amino)-2-oxoethyl)piperazin-1-yl)acetamide]
NCI-H522
  GI50: 1.5 µM
  IC50: 3 µM
  CC50: 6.5 µM
  TGI: 3.2 µM
LOX IMVI
  GI50: 1.6 µM
  IC50: 2.8 µM
  CC50: 6.2 µM
  TGI: 3.2 µM
NCI-H322M
  GI50: 1.9 µM
  IC50: 3.7 µM
  CC50: 40.7 µM
  TGI: 5.5 µM
HT29
  TGI: 3.6 µM
  GI50: 1.3 µM
  IC50: 2.1 µM
  CC50: 10.2 µM
NCI/ADR-RES
  GI50: 1.3 µM
  IC50: 2.4 µM
  CC50: 7.8 µM
  TGI: 3.2 µM
SK-MEL-5
  GI50: 1.7 µM
  IC50: 3.2 µM
  CC50: 6.3 µM
  TGI: 3.3 µM
UACC-62
  GI50: 1.7 µM
  IC50: 3.1 µM
  CC50: 6.9 µM
  TGI: 3.5 µM
SN12C
  GI50: 1.9 µM
  IC50: 3.5 µM
  CC50: > 100 µM
  TGI: 5.4 µM
A549 cancer cell line
  IC50: 26.1 µM
  inhibition at 100 µM: 90.6%
SF-295
  GI50: 2.2 µM
  IC50: 3.7 µM
  CC50: 28.8 µM
  TGI: 7.1 µM
SNB-19
  GI50: 2.8 µM
  IC50: 4.9 µM
  CC50: > 100 µM
  TGI: 12.3 µM
PI3Kγ enzyme; [1]
  inhibition at 100 µM: 19%
PI3Kγ enzyme; [2]
  inhibition at 100 µM: 15%
PI3Kγ enzyme; [3]
  inhibition at 100 µM: 24%
EKVX
  GI50: 2 µM
  IC50: 3.8 µM
  CC50: 27.5 µM
  TGI: 4.9 µM
MDA-MB-435
  GI50: 1.8 µM
  IC50: 3 µM
  CC50: 15.1 µM
  TGI: 4.6 µM
SF-268
  GI50: 2.2 µM
  IC50: 4.6 µM
  CC50: 43.7 µM
  TGI: 7.1 µM
Escherichia coli
  zone of inhibition at 100 µg/mL: 0 mm
HOP-62
  TGI: 3.7 µM
  GI50: 1.7 µM
  IC50: 3.2 µM
  CC50: 8.3 µM
ACHN
  GI50: 1.1 µM
  IC50: 2.1 µM
  CC50: 22.9 µM
  TGI: 4.4 µM
COLO 205
  TGI: 2.2 µM
  GI50: 1 µM
  IC50: 1.7 µM
  CC50: 5 µM
HCT-116
  TGI: 10.5 µM
  GI50: 0.7 µM
  IC50: 0.8 µM
  CC50: 52.5 µM
CAKI-1
  TGI: 3.6 µM
  GI50: 0.9 µM
  IC50: 2 µM
  CC50: 16.2 µM
DU-145
  TGI: 7.9 µM
  GI50: 2.2 µM
  IC50: 3.5 µM
  CC50: 38.9 µM
MDA-MB-231/ATCC
  GI50: 1.9 µM
  IC50: 3.9 µM
  CC50: 18.2 µM
  TGI: 4.7 µM
